From ChEMBL document CHEMBL1125903, “New derivatives of kanamycin B obtained by modifications and substitutions in position 6". 1. Synthesis and microbiological evaluation” (1991)
≈ marks a conversion by molar mass, not a printed value.

How the values were obtained:
Enterococcus faecalis = test: Minimum inhibitory concentration measured against […] faecalis (ATCC 19431); format: functional
Procedure, shortened: (§1)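 Agar dilution MIC on Mueller-Hinton agar supplemented with CaCl2 and MgCl2 (NCCLS standards), 2-fold dilutions. Compounds tested as sulfate salts dissolved in sterile water; values expressed in mg/L of free base, with base content determined by 1H NMR. Spots of 10^4-10^5 CFU applied by multipoint inoculator. Growth read visually after 24 h at 37 °C.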

Salmonella typhimurium = test: Minimum inhibitory concentration measured against Salmonella Typhimurium (ATCC 14028); format: functional, Salmonella enterica subsp. enterica serovar Typhimurium; conditions: Salmonella enterica; procedure, shortened: as §1
Serratia marcescens [1] = test: Minimum inhibitory concentration measured against Serratia marcescens (ATCC 8100); format: functional; procedure, shortened: as §1
Bacillus subtilis = test: Minimum inhibitory concentration measured against Bacillus subtilis (ATCC 6633); format: functional; procedure, shortened: as §1
Klebsiella aerogenes = test: Minimum inhibitory concentration measured against Enterobacter aerogenes (ATCC 13048); format: functional; procedure, shortened: as §1
Pseudomonas aeruginosa = test: Minimum inhibitory concentration measured against Pseudomonas aeruginosa (NCTC 10701); format: functional; procedure, shortened: as §1
Staphylococcus aureus = test: Minimum inhibitory concentration measured against Staphylococcus aureus (ATCC 25923); format: functional; procedure, shortened: as §1
Citrobacter freundii = test: Minimum inhibitory concentration measured against Citrobacter freundii (ATCC 8090); format: functional; procedure, shortened: as §1
Klebsiella pneumoniae = test: Minimum inhibitory concentration measured against Klebsiella pneumoniae (ATCC 13883); format: functional; procedure, shortened: as §1
Enterobacter cloacae = test: Minimum inhibitory concentration measured against Enterobacter cloacae (ATCC 23355); format: functional; procedure, shortened: as §1
Proteus vulgaris = test: Minimum inhibitory concentration measured against Proteus vulgaris (ATCC 13315); format: functional; procedure, shortened: as §1
[2] = test system: Staphylococcus epidermidis; test: Minimum inhibitory concentration measured against Staphylococcus epidermidis (ATCC 12228); format: functional; procedure, shortened: as §1
Escherichia coli = test: Minimum inhibitory concentration measured against Escherichia coli (ATCC 25922); format: functional; procedure, shortened: as §1
Serratia marcescens [3] = test: Minimum inhibitory concentration measured against CDC 87457 strain; format: functional; procedure, shortened: as §1

MIC (Enterococcus faecalis) [µg/mL] | MIC (Salmonella typhimurium) [µg/mL] | MIC (Serratia marcescens [1]) [µg/mL] | MIC (Bacillus subtilis) [µg/mL] | MIC (Klebsiella aerogenes) [µg/mL] | MIC (Pseudomonas aeruginosa) [µg/mL] | MIC (Staphylococcus aureus) [µg/mL] | MIC (Citrobacter freundii) [µg/mL] | MIC (Klebsiella pneumoniae) [µg/mL] | MIC (Enterobacter cloacae) [µg/mL] | MIC (Proteus vulgaris) [µg/mL] | MIC [2] [µg/mL] | MIC (Escherichia coli) [µg/mL] | Structure (SMILES) | MIC (Serratia marcescens [3]) [µg/mL]
> 64 | > 64 | > 64 | > 64 | > 64 | > 64 | > 64 | > 64 | > 64 | 32 (≈ 28.1 µM) | > 64 | > 64 | > 64 | CCCCCC(=O)N(CCCC)CC1OC(OC2C(NC(=O)OC(C)(C)C)CC(NC(=O)OC(C)(C)C)C(OC3OC(CNC(=O)OC(C)(C)C)C(O)C(O)C3NC(=O)OC(C)(C)C)C2O)C(O)C(NC(=O)OC(C)(C)C)C1O (stereo not drawn) | 
8 (≈ 7.68 µM) | 8 (≈ 7.68 µM) | > 64 | 4 (≈ 3.84 µM) | 4 (≈ 3.84 µM) | > 64 | 1 (≈ 0.959 µM) | 1 (≈ 0.959 µM) | 2 (≈ 1.92 µM) | 0.25 (≈ 0.24 µM) | 1 (≈ 0.959 µM) | 0.25 (≈ 0.24 µM) | 2 (≈ 1.92 µM) | CCCSCC1OC(OC2C(NC(=O)OC(C)(C)C)CC(NC(=O)OC(C)(C)C)C(OC3OC(CNC(=O)OC(C)(C)C)C(O)C(O)C3NC(=O)OC(C)(C)C)C2O)C(O)C(NC(=O)OC(C)(C)C)C1O (stereo not drawn) | 
> 64 | 64 (≈ 61.6 µM) | > 64 | 32 (≈ 30.8 µM) | 32 (≈ 30.8 µM) | > 64 | 4 (≈ 3.85 µM) | 8 (≈ 7.7 µM) | 8 (≈ 7.7 µM) | 1 (≈ 0.962 µM) | 8 (≈ 7.7 µM) | 2 (≈ 1.92 µM) | 32 (≈ 30.8 µM) | CC(=O)N(C)CC1OC(OC2C(NC(=O)OC(C)(C)C)CC(NC(=O)OC(C)(C)C)C(OC3OC(CNC(=O)OC(C)(C)C)C(O)C(O)C3NC(=O)OC(C)(C)C)C2O)C(O)C(NC(=O)OC(C)(C)C)C1O (stereo not drawn) | 

Structure (SMILES) | MIC (Enterococcus faecalis) [µg/mL] | MIC (Salmonella typhimurium) [µg/mL] | MIC (Serratia marcescens [1]) [µg/mL] | MIC (Bacillus subtilis) [µg/mL] | MIC (Klebsiella aerogenes) [µg/mL] | MIC (Pseudomonas aeruginosa) [µg/mL] | MIC (Staphylococcus aureus) [µg/mL] | MIC (Citrobacter freundii) [µg/mL] | MIC (Klebsiella pneumoniae) [µg/mL] | MIC (Enterobacter cloacae) [µg/mL] | MIC (Proteus vulgaris) [µg/mL] | MIC [2] [µg/mL] | MIC (Escherichia coli) [µg/mL] | MIC (Serratia marcescens [3]) [µg/mL]
NC[C@H]1O[C@H](O[C@H]2[C@H](O)[C@@H](O[C@H]3O[C@H](CO)[C@@H](O)[C@H](N)[C@H]3O)[C@H](N)C[C@@H]2N)[C@H](N)[C@@H](O)[C@@H]1O [BEKANAMYCIN] | 16 (≈ 33.1 µM) | 1 (≈ 2.07 µM) | 1 (≈ 2.07 µM) | 0.5 (≈ 1.03 µM) | 0.5 (≈ 1.03 µM) | 32 (≈ 66.2 µM) | 0.5 (≈ 1.03 µM) | 0.5 (≈ 1.03 µM) | 0.25 (≈ 0.517 µM) | 0.25 (≈ 0.517 µM) | 0.25 (≈ 0.517 µM) | 0.25 (≈ 0.517 µM) | 1 (≈ 2.07 µM) | 1 (≈ 2.07 µM)
